Calls of active or inactive are those of the source. No cut-off for these calls is given here.
Legend:
West Nile virus [1] = test: Inhibition of West Nile virus NS2B-NS3 protease expressed in Escherichia coli Top10F' at 25 uM pre-incubated for 15 mins before addition of Bz-NIe-Lys-Arg-Arg-AMC substrate by spectrofluorometry
In short: (§1)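 Enzyme (DENV2 protease 25 nM; WNV protease 28 nM) pre-incubated with compound for 15 min at room temperature in 200 mM Tris·HCl pH 9.5, 30% glycerol, with 1% v/v DMSO final. Reaction started with 5 μM substrate. Fluorescence (ex 380/em 460 nm) followed every 90 s for up to 30 min at 37 °C. Percent inhibition calculated against no-compound fluorescence. Aprotinin and DMSO served as controls. Triplicates, averaged.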

dengue virus type 2 [2] = test: Inhibition of Dengue virus 2 NS2B-NS3 protease expressed in Escherichia coli Top10F' at 10 uM pre-incubated for 15 mins before addition of Bz-NIe-Lys-Arg-Arg-AMC substrate by spectrofluorometry; in short: as §1
West Nile virus [3] = test: Inhibition of West Nile virus NS2B-NS3 protease expressed in Escherichia coli Top10F' at 10 uM pre-incubated for 15 mins before addition of Bz-NIe-Lys-Arg-Arg-AMC substrate by spectrofluorometry; in short: as §1
dengue virus type 2 [4] = test: Inhibition of Dengue virus 2 NS2B-NS3 protease expressed in Escherichia coli Top10F' at 25 uM pre-incubated for 15 mins before addition of Bz-NIe-Lys-Arg-Arg-AMC substrate by spectrofluorometry; in short: as §1
West Nile virus [5] = test: Competitive inhibition of West Nile virus NS2B-NS3 protease expressed in Escherichia coli Top10F' at 1 to 5 uM uM assessed as increase in Km of substrate pre-incubated for 15 mins before addition of Bz-NIe-Lys-Arg-Arg-AMC substrate by spectrofluorometry
In short: (§2)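 Inhibitor fixed at 0, 1.0, 3.0 or 5.0 μM; substrate varied 0–50 μM. Initial cleavage rates used to derive apparent Km and kcat. Ki taken from secondary plot of Km,app against inhibitor concentration. Duplicates, repeated three times.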

West Nile virus [6] = test: Competitive inhibition of West Nile virus NS2B-NS3 protease expressed in Escherichia coli Top10F' at 1 to 5 uM uM assessed as reduction in kcat/Km of substrate pre-incubated for 15 mins before addition of Bz-NIe-Lys-Arg-Arg-AMC substrate by spectrofluorometry; in short: as §2
[7] = Inhibition of West Nile virus NS2B-NS3 protease expressed in Escherichia coli Top10F' pre-incubated for 15 mins before addition of Bz-NIe-Lys-Arg-Arg-AMC substrate by spectrofluorometry
In short: (§3)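 Protease (DENV2 25 nM; WNV 28 nM) pre-incubated with compound for 15 min at room temperature in 200 mM Tris·HCl pH 9.5 with 30% glycerol. Then 5 μM substrate added, and fluorescence (ex 380/em 460 nm) read at 37 °C for up to 30 min.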

[8] = Inhibition of Dengue virus 2 NS2B-NS3 protease expressed in Escherichia coli Top10F' pre-incubated for 15 mins before addition of Bz-NIe-Lys-Arg-Arg-AMC substrate by spectrofluorometry; set-up: species or system dengue virus type 2; in short: as §3
[9] = 25 uM, in the assay text read “at 25 uM” for “at 10 uM”

| SMILES | inhibition (West Nile virus [1]) | inhibition (dengue virus type 2 [2]) | inhibition (West Nile virus [3]; [9]) | inhibition (dengue virus type 2 [4]) | inhibition (West Nile virus [3]; 10 uM) | inhibition (West Nile virus [5]) | inhibition (West Nile virus [6]) | IC50 [7] | IC50 [8] |
| --- | --- | --- | --- | --- | --- | --- | --- | --- | --- |
| O=C(NCc1cn(Cc2ccccc2)nn1)Nc1ccc(C(=O)NCc2ccco2)cc1 | inactive | inactive | inactive | inactive | – | – | – | – | – |
| O=C(NCc1cn(Cc2ccccc2)nn1)Nc1cccc(C(=O)NCc2ccccc2)c1 | inactive | inactive | inactive | inactive | – | – | – | – | – |
| O=C(NCc1cn(CSc2ccccc2)nn1)Nc1ccc(C(=O)NCc2ccccc2)cc1 | inactive | inactive | inactive | inactive | – | – | – | – | – |
| O=C(NCc1cn(CSc2ccccc2)nn1)Nc1ccc(C(=O)NCc2ccco2)cc1 | inactive | inactive | inactive | inactive | – | – | – | – | – |
| O=C(NCc1cn(CSc2ccccc2)nn1)Nc1ccc(C(=O)NCCc2ccccc2)cc1 | inactive | inactive | inactive | inactive | – | – | – | – | – |
| O=C(NCc1cn(Cc2ccc(F)cc2)nn1)Nc1ccc(C(=O)Nc2ccccc2)cc1 | inactive | inactive | inactive | inactive | – | – | – | – | – |
| O=C(NCc1cn(Cc2ccccc2)nn1)Nc1cccc(C(=O)NCCc2ccccc2)c1 | inactive | inactive | inactive | inactive | – | – | – | – | – |
| O=C(NCc1cn(Cc2ccc(F)cc2)nn1)Nc1ccc(C(=O)Nc2cccc(Oc3ccccc3)c2)cc1 | 60.9% | 41.1% | – | 57% | 44.5% | – | – | – | – |
| O=C(NCc1cn(Cc2ccccc2)nn1)Nc1ccc(C(=O)NCCc2ccccc2)cc1 | inactive | inactive | inactive | inactive | – | – | – | – | – |
| O=C(NCc1cn(Cc2ccccc2)nn1)Nc1ccc(C(=O)NCCN2CCOCC2)cc1 | inactive | inactive | inactive | inactive | – | – | – | – | – |
| O=C(NCc1cn(Cc2ccc(F)cc2)nn1)Nc1ccc(C(=O)Nc2ccc(Oc3ccccc3)cc2)cc1 | 82.3% | 55.3% | – | 76% | 58.8% | Active | Active | 5.51 µM | 6.82 µM |
| O=C(NCc1cn(Cc2ccc(F)cc2)nn1)Nc1ccc(C(=O)NCCN2CCOCC2)cc1 | inactive | inactive | inactive | inactive | – | – | – | – | – |
| O=C(NCc1cn(Cc2ccc(F)cc2)nn1)Nc1ccc(C(=O)NCCc2ccccc2)cc1 | inactive | inactive | inactive | inactive | – | – | – | – | – |
| O=C(NCc1cn(CSc2ccccc2)nn1)Nc1cccc(C(=O)Nc2cccc(Oc3ccccc3)c2)c1 | 60.3% | 40.3% | – | 58.2% | 49.3% | – | – | – | – |
| O=C(NCc1cn(CSc2ccccc2)nn1)Nc1cccc(C(=O)NCc2ccccc2)c1 | inactive | inactive | inactive | inactive | – | – | – | – | – |
| O=C(NCc1cn(CSc2ccccc2)nn1)Nc1ccc(C(=O)Nc2ccc(Oc3ccccc3)cc2)cc1 | inactive | inactive | inactive | inactive | – | – | – | – | – |
| O=C(NCc1cn(Cc2ccccc2)nn1)Nc1ccc(C(=O)NCc2ccccc2)cc1 | inactive | inactive | inactive | inactive | – | – | – | – | – |
| O=C(NCc1cn(Cc2ccc(F)cc2)nn1)Nc1ccc(C(=O)NCc2ccco2)cc1 | inactive | inactive | inactive | inactive | – | – | – | – | – |
| O=C(NCc1cn(CSc2ccccc2)nn1)Nc1ccc(C(=O)Nc2ccccc2)cc1 | inactive | inactive | inactive | inactive | – | – | – | – | – |
| O=C(NCc1cn(CSc2ccccc2)nn1)Nc1ccc(C(=O)NCCN2CCOCC2)cc1 | inactive | inactive | inactive | inactive | – | – | – | – | – |
| O=C(NCc1cn(Cc2ccccc2)nn1)Nc1ccc(C(=O)Nc2ccccc2)cc1 | inactive | inactive | inactive | inactive | – | – | – | – | – |
| O=C(NCc1cn(Cc2ccccc2)nn1)Nc1ccc(C(=O)Nc2cccc(Oc3ccccc3)c2)cc1 | inactive | inactive | inactive | inactive | – | – | – | – | – |
| O=C(NCc1cn(CSc2ccccc2)nn1)Nc1cccc(C(=O)NCCc2ccccc2)c1 | inactive | inactive | inactive | inactive | – | – | – | – | – |
| O=C(NCc1cn(Cc2ccc(F)cc2)nn1)Nc1ccc(C(=O)NCc2ccccc2)cc1 | inactive | inactive | inactive | inactive | – | – | – | – | – |
| O=C(NCc1cn(Cc2ccccc2)nn1)Nc1ccc(C(=O)Nc2ccc(Oc3ccccc3)cc2)cc1 | 58% | 39.4% | – | 52.5% | 46.5% | – | – | – | – |
| O=C(NCc1cn(Cc2ccccc2)nn1)Nc1cccc(C(=O)Nc2cccc(Oc3ccccc3)c2)c1 | inactive | inactive | inactive | inactive | – | – | – | – | – |

Source: ChEMBL document CHEMBL2046357, “Inhibitors of Dengue virus and West Nile virus proteases based on the aminobenzamide scaffold” (Bioorg Med Chem, 2012)
